# Sampled rows, rich in hits. Any-hit rate of the full collection: about 1.6%.
# PG9 Ab binder: binds the HIV-1 gp120 antibody PG9; TR-FRET gp120-PG9 antibody binding; inhibition, % at 6.7 µM; hit rate 0.43% among 360,000; in the data active = inhibition above about 8.5%
# Rev-erbA mod: Rev-erb alpha (human) modulation; activity, % at 10 µM; P20393; Rev-erbα–FITC-DNA binding, fluorescence polarization, 90 min; hit rate 0.79% among 370,000;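 active = activity above about 14%, limit read from the data; passing the limit was not always enough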
# NR2E3 ag-1: agonists of human nuclear receptor NR2E3. GST-NR2E3/biotin-RetCOR TR-FRET, 1536-well. AID 2300. hit rate 0.12% among 320,000. inhibition of corepressor binding, % at 4.78 µM. Q9Y5X4;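 active = percent inhibition above the cutoff of mean plus 3 SD of all tested compounds, set per screening campaign, cut at about 20% in these data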
#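 System: GST-tagged NR2E3 plus biotinylated RetCOR corepressor; Buffer or medium: pH 7.5 Tris-based buffer; Probe or stimulus: RetCOR corepressor, biotinylated, 7 nM; Doses: compound at 4.8 µM, single dose; Schedule: 5 h incubation at 4 °C; Technique: time-resolved FRET; Evaluation: percent inhibition of TR-FRET ratio; Replication: one well per compound, singlicate testing.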
# NR2E3 ag-2: human photoreceptor-specific nuclear receptor agonism | Q9Y5X4 | inhibition of corepressor binding, % at 3.98 µM | CHO-S Gal4-NCOR/VP16-NR2E3 two-hybrid, luciferase | hit rate 0.35% among 360,000;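 active = inhibition above the mean of all tested compounds plus 3 SD, cut at about 70% in these data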;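 also: higher means lower luciferase signal from less NR2E3 corepressor binding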
# VLA-4 inh: inhibition in a human VLA-4 binding assay. VLA-4 expressing cells, ligand binding flow cytometry. inhibition, % (about 7 µM as worked out from the volumes in the protocol). hit rate 0.2% among 330,000; in the data active = inhibition above about 50%
# Target sequence (P13612 whole entry, looked up): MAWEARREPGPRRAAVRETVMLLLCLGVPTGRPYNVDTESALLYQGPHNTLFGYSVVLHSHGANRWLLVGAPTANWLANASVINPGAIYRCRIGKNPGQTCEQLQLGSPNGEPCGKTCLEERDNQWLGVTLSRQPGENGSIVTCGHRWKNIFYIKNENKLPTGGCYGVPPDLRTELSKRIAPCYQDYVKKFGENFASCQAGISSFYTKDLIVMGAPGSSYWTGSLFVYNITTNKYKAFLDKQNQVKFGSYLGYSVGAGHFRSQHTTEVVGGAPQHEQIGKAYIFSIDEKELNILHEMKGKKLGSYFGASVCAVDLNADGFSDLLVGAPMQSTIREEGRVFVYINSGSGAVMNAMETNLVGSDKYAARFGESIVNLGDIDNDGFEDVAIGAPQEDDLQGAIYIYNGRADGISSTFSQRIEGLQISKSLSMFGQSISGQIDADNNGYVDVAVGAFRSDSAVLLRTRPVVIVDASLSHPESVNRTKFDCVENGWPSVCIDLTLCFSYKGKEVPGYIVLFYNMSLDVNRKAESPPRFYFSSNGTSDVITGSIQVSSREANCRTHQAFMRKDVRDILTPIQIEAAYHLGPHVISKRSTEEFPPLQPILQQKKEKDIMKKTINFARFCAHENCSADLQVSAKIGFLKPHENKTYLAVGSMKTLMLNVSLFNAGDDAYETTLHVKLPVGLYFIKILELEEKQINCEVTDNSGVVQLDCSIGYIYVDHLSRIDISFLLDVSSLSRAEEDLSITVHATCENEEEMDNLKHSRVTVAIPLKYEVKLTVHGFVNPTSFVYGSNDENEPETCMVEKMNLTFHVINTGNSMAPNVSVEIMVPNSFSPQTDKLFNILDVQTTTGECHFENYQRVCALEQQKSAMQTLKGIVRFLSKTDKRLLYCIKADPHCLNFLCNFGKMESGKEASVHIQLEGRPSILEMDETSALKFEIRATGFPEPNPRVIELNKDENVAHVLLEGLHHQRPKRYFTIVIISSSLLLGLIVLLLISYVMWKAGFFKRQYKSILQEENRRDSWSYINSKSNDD
# Rev-erbA confirm: Rev-erb alpha (human) modulation, hit confirmation; AID 1259319; Rev-erb alpha FITC-DNA binding, fluorescence polarization, 90 min; activation, % at 25 µM; shares compounds with Rev-erbA mod; hit rate 61% among 3,000;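 active = activation at or above a set limit, or at least 3 SD above the negative control mean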
# RORg DNA counter: RORgamma DNA-binding activity, dose-response counter-screen | hit rate 8% among 910 | purified RORgamma protein-FITC-DNA binding, fluorescence polarization | AID 1259320 | IC50, µM | shares compounds with Rev-erbA mod;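 active = Compounds whose fitted half-maximal concentration for disrupting protein-DNA binding is below 10 micromolar; the record names Rev-erb in its text, so the target is in doubt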
# Hits are given with their value; - = inactive; . = no result shown.
SMILES,PG9 Ab binder,Rev-erbA mod,NR2E3 ag-1,NR2E3 ag-2,VLA-4 inh,Rev-erbA confirm,others
Cc1ccc(C)c2nc(SCC(=O)N3CCCc4ccccc43)c(C#N)cc12,-,60.6,-,-,-,72.2,RORg DNA counter=-
CC(C)(C)c1ccc(C(=O)OCC(=O)N2CCC(c3ccccc3)=N2)cc1,-,14,-,-,-,-,
Cc1nn(CCC(=O)NNC(=O)Nc2ccc(F)cc2)c(C)c1[N+](=O)[O-],.,-,.,.,.,.,
Cc1cc(NC(=O)CSc2nc3c(C)ccc(C)c3cc2C#N)no1,-,74.5,-,-,-,36.2,RORg DNA counter=-
CCCc1cc(=O)oc2cc(C)cc(OCC(=O)Nc3ccc(S(N)(=O)=O)cc3)c12,-,135,-,-,-,151,RORg DNA counter=-
O=[N+]([O-])c1ccc2c(c1)/C(=N\O)c1ccccc1-2,-,-,-,-,-,.,
O=C(CNC(=O)c1cccc(OC(F)F)c1)OCc1cc(=O)n2cc(Br)ccc2n1,-,-,-,-,-,.,
O=C(CCCC(=O)OCC(=O)c1cccs1)Nc1ccc(Oc2ccccc2)cc1,-,68.3,-,-,-,48.0,RORg DNA counter=-
O=C(CCc1ccccc1)NC(=S)Nc1ccc2c(c1)C(=O)OC2,-,31,-,-,-,30,
c1ccc(-c2nc(SCc3nc4ccccc4[nH]3)c3oc4ccccc4c3n2)cc1,-,46.3,.,-,-,45.0,RORg DNA counter=-
COc1cc(OC)cc(C(=O)NC(=S)NCc2ccco2)c1,.,-,-,-,-,.,
Cc1ccc(NC(=O)c2cccc3c2C(=O)N(C2CCCCC2)C3)c(Cl)c1,.,.,-,-,-,.,
O=C(C1CCCN1S(=O)(=O)c1ccccc1[N+](=O)[O-])N1CCN(c2ccccc2)CC1 (stereo not drawn),.,-,.,.,.,.,
COc1ccc(OC)c(NC(=O)c2cc3oc4ccccc4c3cc2O)c1,-,40.6,-,-,-,-,
COc1ccccc1C(=O)Nc1cccc(NC(=O)c2ccccc2OC)n1,-,22.5,-,-,-,-,
Cc1cccc(OCC(=O)NC(=S)Nc2ccccc2N2CCOCC2)c1C,-,40.0,-,-,-,-,
CCOC(=O)c1c(NC(=O)c2ccc(S(=O)(=O)N3CCOCC3)cc2)sc2c1CC(C)(C)NC2(C)C,-,42,-,-,-,-,
CN(C)c1ccc(C=Cc2nccc3ccccc23)cc1,-,302.6,.,-,.,345.7,RORg DNA counter=-
COc1cc2ccccc2cc1C(=O)Nc1ccc(Br)cn1,-,36.1,.,-,-,27.6,
Cc1nn(C)c(C)c1S(=O)(=O)N1CCC(CO)(CC2CCCCO2)CC1 (stereo not drawn),-,-,-,-,-,.,
CCCCCCC/C=C(\C)[C@@H](O)[C@@H](C)C(=O)N1CCC[C@@H]1C(=O)O,.,-,.,.,.,.,
COc1ccc(C(=O)Nc2ccc3c(c2)C(=O)N(C)[C@H]2CC[C@H](CC(=O)NCC4CC4)O[C@@H]2CO3)cc1,.,29.8,.,.,.,17.7,
CN(C)CCCNC(=O)c1ccc(Oc2ccccc2)cc1,-,-,-,-,-,.,
CC(C)C[C@H]1COc2cc(NCc3ccc(Cl)c(Cl)c3)ccc2S(=O)(=O)N1,-,16.9,.,.,.,-,
CCCCn1c(N)c(N(CCC(C)C)C(=O)c2ccccc2-n2cnnn2)c(=O)[nH]c1=O,-,-,.,-,.,.,
SMILES,PG9 Ab binder,Rev-erbA mod,NR2E3 ag-1,NR2E3 ag-2,VLA-4 inh,Rev-erbA confirm,others
O=C1/C(=C/c2ccccc2[N+](=O)[O-])COc2ccccc21,-,-,-,-,-,.,
Cc1cc2cc3c(cc2nc1SCc1ccccn1)OCCO3,-,44,-,-,-,17,
CCOc1ccccc1C1CC(=O)Nc2cc(C)c(C)cc21 (stereo not drawn),-,-,-,-,-,.,
Cc1cccc(/N=C2/NC(=O)C(Cc3ccccc3)S2)n1 (stereo not drawn),-,-,-,-,-,.,
CN1C(=O)CSC1=NC12CC3CC(CC(C3)C1)C2,-,-,-,-,-,.,
NS(=O)(=O)c1cccc(Nc2nc3ccccc3nc2NS(=O)(=O)c2ccc(Cl)cc2)c1,-,-,.,-,-,.,

# Bioassay records as filed in PubChem BioAssay.
